Experimental data taken from ChEMBL document CHEMBL1123393, “5-HT1 and 5-HT2 binding characteristics of 1-(2,5-dimethoxy-4-bromophenyl)-2-aminopropane analogues” (J Med Chem, 1986).

Legend:
[1] = target: Serotonin 1 (5-HT1) receptor (Rattus norvegicus, UniProt P28564+P30940+P19327+P28565); assay: Binding affinity for 5-hydroxytryptamine 1 receptor of rat prefrontal cortex; format: tissue-based
Summary of the method: (§1)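 Rat prefrontal cortex (female Sprague-Dawley, ca. 200 g) homogenate, 4 mg wet weight tissue per tube, in 50 mM Tris, 5 mM MgCl2, 0.5 mM EDTA (pH 7.4 at 37 °C). Radioligand 2 nM [3H]-5-HT for 5-HT1 or 0.4 nM [3H]ketanserin for 5-HT2. Nonspecific binding with 1 μM 5-HT or 1 μM cinanserin. Filtration, scintillation counting. IC50 from a 23-point curve in triplicate by nonlinear fit; Ki by Cheng-Prusoff.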

[2] = target: Serotonin 2 (5-HT2) receptor (Rattus norvegicus, UniProt P30994+P08909+P14842); assay: Displacement of [3H]ketanserin from rat prefrontal cortex 5-hydroxytryptamine 2 receptor; format: tissue-based; summary of the method: as §1
Rattus norvegicus [3] = assay: DOM appropriate responding in percent when compound administered at 11 mg/kg; format: functional
Summary of the method: (§2)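 Rats trained to discriminate DOM (1.0 mg/kg ip, 15-min presession interval) from saline on two levers. Test doses given ip. Percent of responses on the DOM-appropriate lever recorded during a 2.5-min extinction session.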

Rattus norvegicus [4] = assay: DOM appropriate responding in percent when compound administered at 12 mg/kg; format: functional; summary of the method: as §2
Rattus norvegicus [5] = assay: DOM appropriate responding in percent when compound administered at 2 mg/kg; format: functional; summary of the method: as §2
Rattus norvegicus [6] = assay: DOM appropriate responding in percent when compound administered at 5 mg/kg; format: functional; summary of the method: as §2
Rattus norvegicus [7] = assay: Number of animals responding to the drug 10 (mg/kg) out of 3 animals tested; format: functional
Rattus norvegicus [8] = assay: Number of animals responding to the drug 11 (mg/kg) out of 3 animals tested; format: functional
Rattus norvegicus [9] = assay: Number of animals responding to the drug 12 (mg/kg) out of 3 animals tested; format: functional
Rattus norvegicus [10] = assay: Number of animals responding to the drug 13 (mg/kg) out of 3 animals tested; format: functional
Rattus norvegicus [11] = assay: Number of animals responding to the drug 13 (mg/kg) out of 3 animals tested (second group of 3 animals); 1/3; format: functional
Rattus norvegicus [12] = assay: Number of animals responding to the drug 2 (mg/kg) out of 4 animals tested; format: functional
Rattus norvegicus [13] = assay: Number of animals responding to the drug 5 (mg/kg) out of 4 animals tested; format: functional
Rattus norvegicus [14] = assay: DOM appropriate responses per min when compound administered at 10 mg/kg; format: functional
Summary of the method: (§3)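 DOM (1.0 mg/kg ip) versus saline two-lever discrimination in food-restricted male Sprague-Dawley rats. Test doses given ip with a 15-min presession interval. Response rate (responses/min) measured during a 2.5-min extinction test session.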

Rattus norvegicus [15] = assay: DOM appropriate responses per min when compound administered at 11 mg/kg; format: functional; summary of the method: as §3
Rattus norvegicus [16] = assay: DOM appropriate responses per min when compound administered at 12 mg/kg; format: functional; summary of the method: as §3
Rattus norvegicus [17] = assay: DOM appropriate responses per min when compound administered at 2 mg/kg; format: functional; summary of the method: as §3
Rattus norvegicus [18] = assay: DOM appropriate responses per min when compound administered at 5 mg/kg; format: functional; summary of the method: as §3
Rattus norvegicus [19] = assay: DOM appropriate responding in percent when compound administered at 10 mg/kg; format: functional; summary of the method: as §2
Rattus norvegicus [20] = assay: Concentration required to produce DOM like response when administered in rats; format: functional
Summary of the method: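 Six male Sprague-Dawley rats, food-restricted to about 80% of free-feeding weight, trained on two-lever drug discrimination: DOM HCl 1.0 mg/kg ip versus saline, 15 min pre-session. Test drug given ip before a 2.5-min extinction test.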

Rattus norvegicus [21] = assay: DOM appropriate responding in percent when compound administered at 4 mg/kg; format: functional; summary of the method: as §2
Rattus norvegicus [22] = assay: DOM appropriate responding in percent when compound administered at 6 mg/kg; format: functional; summary of the method: as §2
Rattus norvegicus [23] = assay: DOM appropriate responding in percent when compound administered at 7 mg/kg; format: functional; summary of the method: as §2
Rattus norvegicus [24] = assay: DOM appropriate responding in percent when compound administered at 8 mg/kg; format: functional; summary of the method: as §2
Rattus norvegicus [25] = assay: Number of animals responding to the drug (mg/kg) out of 4 animals tested; format: functional
Rattus norvegicus [26] = assay: Number of animals responding to the drug 5 (mg/kg) out of 6 animals tested; format: functional
Rattus norvegicus [27] = assay: Number of animals responding to the drug 6 (mg/kg) out of 5 animals tested; format: functional
Rattus norvegicus [28] = assay: Number of animals responding to the drug 7 (mg/kg) out of 5 animals tested; format: functional
Rattus norvegicus [29] = assay: Number of animals responding to the drug 8 (mg/kg) out of 3 animals tested; format: functional
Rattus norvegicus [30] = assay: DOM appropriate responses per min when compound administered at 4 mg/kg; format: functional; summary of the method: as §3
Rattus norvegicus [31] = assay: DOM appropriate responses per min when compound administered at 6 mg/kg; format: functional; summary of the method: as §3
Rattus norvegicus [32] = assay: DOM appropriate responses per min when compound administered at 7 mg/kg; format: functional; summary of the method: as §3
Rattus norvegicus [33] = assay: DOM appropriate responses per min when compound administered at 8 mg/kg; format: functional; summary of the method: as §3
Rattus norvegicus [34] = assay: Number of animals responding to the drug 0.5 (mg/kg) out of 3 animals tested; format: functional
Rattus norvegicus [35] = assay: DOM appropriate responses per min when compound administered at 0.2 mg/kg; format: functional; summary of the method: as §3
Rattus norvegicus [36] = assay: DOM appropriate responses per min when compound administered at 0.5 mg/kg; format: functional; summary of the method: as §3
Rattus norvegicus [37] = assay: Number of animals responding to the drug 0.1 (mg/kg) out of 4 animals tested; format: functional
Rattus norvegicus [38] = assay: Number of animals responding to the drug 0.2 (mg/kg) out of 3 animals tested; format: functional
Rattus norvegicus [39] = assay: DOM appropriate responding in percent when compound administered at 0.1 mg/kg; format: functional; summary of the method: as §2
Rattus norvegicus [40] = assay: DOM appropriate responding in percent when compound administered at 0.2 mg/kg; format: functional; summary of the method: as §2
Rattus norvegicus [41] = assay: DOM appropriate responding in percent when compound administered at 0.5 mg/kg; format: functional; summary of the method: as §2
Rattus norvegicus [42] = assay: DOM appropriate responses per min when compound administered at 0.1 mg/kg; format: functional; summary of the method: as §3
Rattus norvegicus [43] = assay: DOM appropriate responding in percent when compound administered at 1.2 mg/kg; format: functional; summary of the method: as §2
Rattus norvegicus [44] = assay: DOM appropriate responding in percent when compound administered at 1.8 mg/kg; format: functional; summary of the method: as §2
Rattus norvegicus [45] = assay: Number of animals responding to the drug 1.2 (mg/kg) out of 3 animals tested; format: functional
Rattus norvegicus [46] = assay: Number of animals responding to the drug 1.8 (mg/kg) out of 3 animals tested; format: functional
Rattus norvegicus [47] = assay: DOM appropriate responses per min when compound administered at 1.2 mg/kg; format: functional; summary of the method: as §3
Rattus norvegicus [48] = assay: DOM appropriate responses per min when compound administered at 1.8 mg/kg; format: functional; summary of the method: as §3

COc1cc(Br)ccc1CC(C)N (stereo not given)
Ki [1]: 2900 nM | Ki [2]: 4870 nM | Activity (Rattus norvegicus [3]): 17% | Activity (Rattus norvegicus [4]): 65% | Activity (Rattus norvegicus [5]): 14% | Activity (Rattus norvegicus [6]): 15% | Activity (Rattus norvegicus [7]): 3 | Activity (Rattus norvegicus [8]): 3 | Activity (Rattus norvegicus [9]): 2 | Activity (Rattus norvegicus [10]): 1 | Activity (Rattus norvegicus [11]): 1 | Activity (Rattus norvegicus [12]): 4 | Activity (Rattus norvegicus [13]): 3 | Response (Rattus norvegicus [14]): 4.5 min | Response (Rattus norvegicus [15]): 3.3 min | Response (Rattus norvegicus [16]): 2.8 min | Response (Rattus norvegicus [17]): 16.3 min | Response (Rattus norvegicus [18]): 14.9 min | Activity (Rattus norvegicus [19]): 8%

COc1cc(C[C@@H](C)N)c(OC)cc1I
Ki [1]: 2290 nM | Ki [2]: 9.9 nM

COc1cc(CC(C)N)c(OC)cc1Br (racemic) [BROLAMFETAMINE]
Ki [1]: 3340 nM | ED50 (Rattus norvegicus [20]): 0.2 mg/kg

COc1cccc(CC(C)N)c1 (racemic)
Ki [1]: 2660 nM | Ki [2]: 7850 nM

CCCNC(C)Cc1cc(OC)c(Br)cc1OC (stereo not given)
Ki [1]: 1320 nM | Ki [2]: 1930 nM | Activity (Rattus norvegicus [21]): 24% | Activity (Rattus norvegicus [6]): 63% | Activity (Rattus norvegicus [22]): 79% | Activity (Rattus norvegicus [23]): 88% | Activity (Rattus norvegicus [24]): 92% | Activity (Rattus norvegicus [25]): 4 | Activity (Rattus norvegicus [26]): 6 | Activity (Rattus norvegicus [27]): 4 | Activity (Rattus norvegicus [28]): 3 | Activity (Rattus norvegicus [29]): 3 | Response (Rattus norvegicus [30]): 10.2 min | Response (Rattus norvegicus [18]): 6.3 min | Response (Rattus norvegicus [31]): 10.2 min | Response (Rattus norvegicus [32]): 5.2 min | Response (Rattus norvegicus [33]): 5.9 min | ED50 (Rattus norvegicus [20]): 4.76 mg/kg

COc1cc(CC(C)N)ccc1Br (stereo not given)
Ki [1]: > 25000 nM | Ki [2]: > 25000 nM

COc1cc(CC(C)N)c(O)cc1Br (stereo not given)
Ki [1]: 1710 nM | Ki [2]: 210 nM | ED50 (Rattus norvegicus [20]): 0.18 mg/kg | Activity (Rattus norvegicus [34]): 3 | Response (Rattus norvegicus [35]): 12.1 min | Response (Rattus norvegicus [36]): 11.9 min | Activity (Rattus norvegicus [37]): 4 | Activity (Rattus norvegicus [38]): 3 | Activity (Rattus norvegicus [39]): 19% | Activity (Rattus norvegicus [40]): 55% | Activity (Rattus norvegicus [41]): 96% | Response (Rattus norvegicus [42]): 15.4 min

COc1cc(CC(C)N)c(OC)cc1I (stereo not given)
Ki [1]: 920 nM | Ki [2]: 35 nM | ED50 (Rattus norvegicus [20]): 0.99 mg/kg | Activity (Rattus norvegicus [43]): 43% | Activity (Rattus norvegicus [44]): 93% | Activity (Rattus norvegicus [34]): 3 | Activity (Rattus norvegicus [45]): 3 | Activity (Rattus norvegicus [46]): 3 | Response (Rattus norvegicus [36]): 12.2 min | Response (Rattus norvegicus [47]): 16.9 min | Response (Rattus norvegicus [48]): 7.8 min | Activity (Rattus norvegicus [41]): 14%

CC(N)Cc1ccc(Br)cc1 (stereo not given)
Ki [1]: 2830 nM | Ki [2]: 4650 nM

CCCNC(C)Cc1cc(OC)ccc1OC (stereo not given)
Ki [1]: 4100 nM | Ki [2]: 25600 nM

COc1ccc(OC)c(CC(C)N)c1 (racemic)
Ki [1]: 1020 nM

COc1ccccc1CC(C)N (racemic)
Ki [1]: 3500 nM
